The RNAGym collection of RNA variant scans (doi:10.1126/science.aae0568)
Fewer inactive variants are shown than the library holds.

B1: tRNA (parent)
chain: GUUCCGUUGGCGUAAUGGUAACGCGUCUCCCUCCUAAGGAGAAGACUGCGGGUUCGAGUCCCGUACGGAACG

Variants of: B1
Experiment: yeast fitness relative to wild type (ratio to wild type); higher = fitter; tRNA-Arg(CCU), competitive growth, 37 C, YPD
Method in brief: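 Amplicons of the tRNA-Arg(CCU) gene were sequenced, 100-nucleotide paired-end, from the start population and from each end population of a pooled yeast competition. The competition, in six parallel replicates, lasted 24 hours in YPD at 37°C. Fitness relative to wild type was calculated from changes in genotype frequencies. Genotypes had to have ≥ 100 starting reads, and estimates < 0.5 were set to 0.5.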

| Variant | yeast fitness |
| --- | --- |
| GUUCCGUUGGAGUAGUGGUAACGCGUCUCCCUCCUAAGGAGAAGACUGCGGGUUCGAGUCUCGUUCGGAACG | ≤ 0.5 |
| GUCCCGUUGGCGUAAUGGUAACGGGUCUCCGUCCUAAGGAGAAGACUGCGGGUUCGAGUCGCGUACGGAACG | ≤ 0.5 |
| GUUCCGUUGGCGUAAUGGUAAUGCGUCUACCUCAUAAGGACAAGCCAGCGGGUUAGAGUCCCGUACGGAACG | ≤ 0.5 |
| GUUCCGCUGGCGUAAUGGUAACGCGGCUCCCUCCUCAGGAGAAGACUGCCGGUUCGAGUCCCGUACGGAACG | 0.781 |
| GUUUCGUUGGCGUAAUGGUAACGCGUCUCCCUCCUAAGGAGACGACUGCGAGUUCGAGUCCCGUACGUAACG | 0.623 |
| GUUCCGUUGGCGUAAUGGUAACGCGUCUCGCUGCUAAGGAGAAGACUGCGGGUUCGAGUGCCGUACGGAUCG | ≤ 0.5 |
| GUUCCGUUGGCGAAAUGGUAACGCGUCUCCCCCCUAAGGAGAAGACUGCGGGUGCGAGUCCUGUACGGAACG | ≤ 0.5 |
| GUUCCGGUGGCGUACUGGUAACGCGUCUCCCUCCUAAGGAGAAGCCUGCGGGUUCGAGUCCCGUACGGAACG | 0.565 |
| GUUCCGUUGGCGUAAUGGUACCGCGUCUCCCUCCUAUGGAGAAGACUGCGAGUUCGAGUCCCGUACGGAACG | ≤ 0.5 |
| GUUCCGUUGGCGUAAUGGUAACGCGUCUCCCUCCUAAGGAGAAGAUUGCGGGUUCGAGUCCCGUACGGAUCG | 1.05 |
| GUUCCGUUGGUGUACUGGUAACGCGUAUCCCUCCUAAGGAGAAGACUGCGGGUUCGAGUCCCGUACGAAACG | ≤ 0.5 |
| GUUCCGUUGGCGUAAUGGUAACGCGUCUCCCUCCUAAGGAGAAGCCUGCGGGUUCGAUUCCCGUACGGAACG | 0.675 |
| GUUGCGUUGGCGUAAUGGUAACACGUCUGCCUCCUACGGAGAAGACUGCGGGUUCGAGUCCCGUACGGAACG | 0.651 |
| GUUCUGUUGGCGUAAUGGUAACGCGUGUCCCUCCUAAGCAGAAGACUGCGGAUUCGAGUCCCGUACGGAACG | ≤ 0.5 |
| GUUCCGUUGGCGUAAUGGUAACGCGUCUCUCUCCUAAGGAGAGGACUGCGGGUUCGAGUCCCGUACGGAACG | 0.647 |
| GUUCCGUUGGCGUGAGGGUAACGCGUCUCCCUCCUAAGGAGAAGACUGCGGGUUCGAGUCCCGUACGGAACG | 0.742 |
| GUUCCGUUGGCGUAAUGGUAGCGCGUCUCGCUCCUAAGGAGAAGACUGCGGGUUUGAGUCCCGUACGGAACG | 0.682 |
| GUUCCGUUGGCGUAAUGGUAACGCGUCUCCCUGCUAAGGAGAAGACUGCGGGUUCGAGUCCCCUACGGAACG | ≤ 0.5 |
| GUUCCGUUGGCGUAAUGGUAACGCGUCUCGCUCGUAAGGCGAAGACUGCGGGUUCGAGUCCCGUAAGGCACG | 0.527 |

| Variant | yeast fitness |
| --- | --- |
| GUUCCGUUGGCGUAAUGGUUACGCGUCUAUCUCCUUAGGAGAAGACUGCGGGUUCGAGUCCCGUACGGACCG | 0.594 |
| GUUCCGAUGGCGUAAUGGAAACGCGUCUCCCCCCUAAGGAGAAGACUGCGGGUUCGAGUCCCGUACGGAACG | 0.829 |
| GUUGCGUUGGCGUCAUGGUAACGCCUCUCCCUCCUAAGGAGAAGACUGCGGGUACGAGUCCCGUAGGGAACG | ≤ 0.5 |
| GUUCCGUUGGCGUAAUGGUUACGCGUCUCCGUCCUAAGGAGAAGACUGCGGGUUGGAGUGCCGUAUGGAACG | ≤ 0.5 |
| GUUCCGUUGGCGUAAUGGUAACGCGUCUACCUCCUCAGGAGAAGACUGCGGGUUCGAGUCCCGUACGGAACG | 0.634 |
| GUUCCGUUGGCCUAAUGGUAACGCGUCUCCCUCAUAAGGAGAAGACUGCGGGUUCGAGUCCCGUACGGAUCG | ≤ 0.5 |
| GUUGCGUUGGCGUAUUGGUAACGCGUCUCCCUCCUAAGGAGAAGACUGCGGGUGUGAGUCCCGUACGGAACG | 0.51 |
| GUUCCGUUAGAGUAAUGGUGACGCGUCUCCCUCCUAAGGAGUAGACUGCGGGUUCGAGUCCCGUACGCACCG | 0.554 |
| GUUCCGUUGGCGUAAUGGUAACGCGUCUCCCUCCUAAGGAGAAGACUGCGGGUUGGAGUCCCCUACCGAACG | 0.532 |
| GUUCCGUUGACGUAUUGGUAACGCGUCUCCCUCCUUAGGAGAAGACUGCGGGUUCGAGUCCCAUACGGAACG | ≤ 0.5 |
| GUUCCGUUGGCGUAAUACUAACGCGUCUCCCUCCUAAGCAGAAGACUGCGGGUUCGAGUCCCGUACGGAACG | 0.588 |
| GUUCCGUUGGCGUAAUGGUAACGCGUCUCCCUCCUAAGGAGUAGACUGCGGGUCCGAGUCCCGUACGGAACG | 0.897 |
| GUUCGGUUGGAGUGAUGGUAACGCCUCUGCCUCCUAAGGAGAAGACUGCGGGUUCGAGUUCCGUACGGAACG | ≤ 0.5 |
| GUUCCGUUGGCGUAAUAGUAACGCCUCUCCCUCCUAAGAAGAAGACUGCGGGUUCGAGUCCCGUACGGAACG | ≤ 0.5 |
| GAUCCGUUGGCGUAAUGGUAACGCGUCUACCUCCUAAGGAGAAGUCUGCGGGUUCGAGUCCCGUACCGAACG | ≤ 0.5 |
| GUUCGGUUGGGGUAUUGGUAACGCGUCUCCCUCCUAAGGAGAAGACUGCGGGUUAGAGUCCCGUACGGAACG | ≤ 0.5 |
| GUUCCGUUGGCGUAAUGGUAACGCGUCUCCCUCCUAGGGAGAAGACUGCGGGUUCGAGUCACCUACGGAACG | ≤ 0.5 |
| GUUCCGUUGGCGUAAUCGUAACGCGUCUCCUUCCUAAGGAGCAGACUGCGGGGUCGAGUCCCGUACGGAACG | ≤ 0.5 |
